{"source": "ChEMBL document CHEMBL1687757", "about": "“Many chromosomal genes modulate MarA-mediated multidrug resistance in Escherichia coli” (2010)", "data": [{"test_system": "Escherichia coli", "experiment": "Antibacterial activity against marA-overproducing Escherichia coli CR1000 harboring inactivated damX gene assessed as MarA-mediated multidrug resistance level by measuring fold decrease in MIC relative to MarA-deficient Escherichia coli CR2000", "format": "functional", "design": "scale not given: the % may be the effect or the level left", "method_in_brief": "(§1)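 Each inactivated gene was transferred into both the ΔmarR (CR1000) and the ΔmarRA (CR2000) BW25113 backgrounds. Each derivative was grown overnight in LB and tested by Etest on Mueller-Hinton plates, read after 20 h at 37°C, against cefoxitin, norfloxacin, chloramphenicol and minocycline. The MarA-mediated level compares the MIC in the ΔmarR derivative with the MIC in the matching ΔmarRA derivative.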", "units": {"Activity": "%"}, "values": [{"compound": "CCn1cc(C(=O)O)c(=O)c2cc(F)c(N3CCNCC3)cc21", "note": "[NORFLOXACIN]", "Activity": 46}]}, {"test_system": "Escherichia coli", "experiment": "Antibacterial activity against marA-overproducing Escherichia coli CR1000 harboring inactivated metV gene assessed as MarA-mediated multidrug resistance level by measuring fold change in MIC relative to MarA-deficient Escherichia coli CR2000", "format": "functional", "method_in_brief": "as §1", "units": {"Activity": "%"}, "values": [{"compound": "CCn1cc(C(=O)O)c(=O)c2cc(F)c(N3CCNCC3)cc21", "note": "[NORFLOXACIN]", "Activity": 91}]}, {"test_system": "Escherichia coli", "experiment": "Antibacterial activity against marA-overproducing Escherichia coli CR1000 harboring inactivated acrB gene assessed as MarA-mediated multidrug resistance level by measuring fold decrease in MIC relative to MarA-deficient Escherichia coli CR2000", "format": "functional", "design": "scale not given: the % may be the effect or the level left", "method_in_brief": "as §1", "units": {"Activity": "%"}, "values": [{"compound": "CCn1cc(C(=O)O)c(=O)c2cc(F)c(N3CCNCC3)cc21", "note": "[NORFLOXACIN]", "Activity": 9}]}, {"test_system": "Escherichia coli", "experiment": "Antibacterial activity against marA-overproducing Escherichia coli CR1000 harboring inactivated degP gene assessed as MarA-mediated multidrug resistance level by measuring fold change in MIC relative to MarA-deficient Escherichia coli CR2000", "format": "functional", "method_in_brief": "as §1", "units": {"Activity": "%"}, "values": [{"compound": "CCn1cc(C(=O)O)c(=O)c2cc(F)c(N3CCNCC3)cc21", "note": "[NORFLOXACIN]", "Activity": 91}]}, {"test_system": "Escherichia coli", "experiment": "Antibacterial activity against marA-overproducing Escherichia coli CR1000 harboring inactivated metL gene assessed as MarA-mediated multidrug resistance level by measuring fold change in MIC relative to MarA-deficient Escherichia coli CR2000", "format": "functional", "method_in_brief": "as §1", "units": {"Activity": "%"}, "values": [{"compound": "CCn1cc(C(=O)O)c(=O)c2cc(F)c(N3CCNCC3)cc21", "note": "[NORFLOXACIN]", "Activity": 91}]}, {"test_system": "Escherichia coli", "experiment": "Antibacterial activity against marA-overproducing Escherichia coli CR1000 harboring inactivated recD gene assessed as MarA-mediated multidrug resistance level by measuring fold change in MIC relative to MarA-deficient Escherichia coli CR2000", "format": "functional", "method_in_brief": "as §1", "units": {"Activity": "%"}, "values": [{"compound": "CCn1cc(C(=O)O)c(=O)c2cc(F)c(N3CCNCC3)cc21", "note": "[NORFLOXACIN]", "Activity": 77}]}, {"test_system": "Escherichia coli", "experiment": "Antibacterial activity against marA-overproducing Escherichia coli CR1000 harboring inactivated mhpT gene assessed as MarA-mediated multidrug resistance level by measuring fold change in MIC relative to MarA-deficient Escherichia coli CR2000", "format": "functional", "method_in_brief": "as §1", "units": {"Activity": "%"}, "values": [{"compound": "CCn1cc(C(=O)O)c(=O)c2cc(F)c(N3CCNCC3)cc21", "note": "[NORFLOXACIN]", "Activity": 91}]}, {"test_system": "Escherichia coli", "experiment": "Antibacterial activity against marA-overproducing Escherichia coli CR1000 harboring inactivated pcnB gene assessed as MarA-mediated multidrug resistance level by measuring fold decrease in MIC relative to MarA-deficient Escherichia coli CR2000", "format": "functional", "design": "scale not given: the % may be the effect or the level left", "method_in_brief": "as §1", "units": {"Activity": "%"}, "values": [{"compound": "CCn1cc(C(=O)O)c(=O)c2cc(F)c(N3CCNCC3)cc21", "note": "[NORFLOXACIN]", "Activity": 23}]}, {"test_system": "Escherichia coli", "experiment": "Antibacterial activity against marA-overproducing Escherichia coli CR1000 harboring inactivated cspGp gene assessed as MarA-mediated multidrug resistance level by measuring fold change in MIC relative to MarA-deficient Escherichia coli CR2000", "format": "functional", "method_in_brief": "as §1", "units": {"Activity": "%"}, "values": [{"compound": "CCn1cc(C(=O)O)c(=O)c2cc(F)c(N3CCNCC3)cc21", "note": "[NORFLOXACIN]", "Activity": 91}]}, {"test_system": "Escherichia coli", "experiment": "Antibacterial activity against marA-overproducing Escherichia coli CR1000 harboring inactivated crp gene assessed as MarA-mediated multidrug resistance level by measuring fold change in MIC relative to MarA-deficient Escherichia coli CR2000", "format": "functional", "method_in_brief": "as §1", "units": {"Activity": "%"}, "values": [{"compound": "CCn1cc(C(=O)O)c(=O)c2cc(F)c(N3CCNCC3)cc21", "note": "[NORFLOXACIN]", "Activity": 33}]}, {"test_system": "Escherichia coli", "experiment": "Antibacterial activity against marA-overproducing Escherichia coli CR1000 harboring inactivated appA gene assessed as MarA-mediated multidrug resistance level by measuring fold change in MIC relative to MarA-deficient Escherichia coli CR2000", "format": "functional", "method_in_brief": "as §1", "units": {"Activity": "%"}, "values": [{"compound": "CCn1cc(C(=O)O)c(=O)c2cc(F)c(N3CCNCC3)cc21", "note": "[NORFLOXACIN]", "Activity": 84}]}, {"test_system": "Escherichia coli", "experiment": "Antibacterial activity against marA-overproducing Escherichia coli CR1000 harboring inactivated alx gene assessed as MarA-mediated multidrug resistance level by measuring fold change in MIC relative to MarA-deficient Escherichia coli CR2000", "format": "functional", "method_in_brief": "as §1", "units": {"Activity": "%"}, "values": [{"compound": "CCn1cc(C(=O)O)c(=O)c2cc(F)c(N3CCNCC3)cc21", "note": "[NORFLOXACIN]", "Activity": 68}]}, {"test_system": "Escherichia coli", "experiment": "Antibacterial activity against marA-overproducing Escherichia coli CR1000 harboring inactivated acrA gene assessed as MarA-mediated multidrug resistance level by measuring fold decrease in MIC relative to MarA-deficient Escherichia coli CR2000", "format": "functional", "design": "scale not given: the % may be the effect or the level left", "method_in_brief": "as §1", "units": {"Activity": "%"}, "values": [{"compound": "CCn1cc(C(=O)O)c(=O)c2cc(F)c(N3CCNCC3)cc21", "note": "[NORFLOXACIN]", "Activity": 0}]}, {"test_system": "Escherichia coli", "experiment": "Antibacterial activity against marA-overproducing Escherichia coli CR1000 harboring inactivated cyaA gene assessed as MarA-mediated multidrug resistance level by measuring fold decrease in MIC relative to MarA-deficient Escherichia coli CR2000", "format": "functional", "design": "scale not given: the % may be the effect or the level left", "method_in_brief": "as §1", "units": {"Activity": "%"}, "values": [{"compound": "CCn1cc(C(=O)O)c(=O)c2cc(F)c(N3CCNCC3)cc21", "note": "[NORFLOXACIN]", "Activity": 41}]}]}
